These results are taken from ChEMBL document CHEMBL1139865 (J Med Chem, 2007).

Data set [1] is filed under the species Mus musculus. In words: Reduction in glucose excursion in mouse after oral glucose tolerance test. Format: functional, organism-based.
Data set [2] can be described thus: in vitro. Conditions: human.
A short description of data set [3]: in vitro. To be noted: rat.
Data set [4] is described as follows: Half life in dog at 3 mg/kg, po. To be noted: in vivo. The format is ADME, organism-based, Canis lupus familiaris. Also on record: dose 3 mg/kg, route oral. Summed up:
(§1)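 Dog PK study using the HCl salt, dosed at 1 mg/kg iv or 3 mg/kg orally. Plasma drug levels were followed, and plasma DPP-4 activity was tracked alongside them.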

Data set [5] can be described thus: Half life in dog at 1 mg/kg, iv. The format is ADME, organism-based, Canis lupus familiaris. To be noted: in vivo. The arrangement: dose 1 mg/kg, route intravenous. A digest of the protocol:
as §1

Data set [6] in a line: Clearance in dog at 1 mg/kg, iv and 3 mg/kg, po. Format: ADME, organism-based, Canis lupus familiaris. Conditions: in vivo. Summed up: as §1
Data set [7] in a line: Volume of distribution at steady state in dog at 1 mg/kg, iv and 3 mg/kg, po. Format: ADME, organism-based, Canis lupus familiaris. Conditions: in vivo, read-out: Vdss. Summed up: as §1
A short description of data set [8]: Bioavailability in dog at 1 mg/kg, iv and 3 mg/kg, po. The format is ADME, organism-based, Canis lupus familiaris. To be noted: in vivo. Summed up: as §1
A short description of data set [9]: AUC in dog at 3 mg/kg, po. The format is ADME, organism-based, Canis lupus familiaris. The arrangement: dose 3 mg/kg, route oral. To be noted: plasma. Summed up: as §1
For data set [10], the species on record is Rattus norvegicus. Briefly: Improvement in glucose tolerance in Wistar fatty rat. The format is functional, organism-based. Summed up: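 Glucose tolerance test in female Wistar fatty rats given the benzoate salt, with doses normalized to free base. Read-outs after an oral glucose load were plasma glucose, the baseline (0 min)-adjusted glucose AUC0–60min, and plasma immunoreactive insulin, including the level at 10 min. Data are mean and SD (n = 6), compared with control by one-tailed Williams'/Shirley-Williams' tests.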

Data set [11] is filed under the species Rattus norvegicus. In words: Increase in plasma insulin level in Wistar fatty rat. Format: functional, organism-based. A digest of the protocol:
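Female Wistar fatty rats given a benzoate salt, with doses expressed as free base, then an oral glucose load. Plasma immunoreactive insulin read 10 min after the glucose load. Mean and SD, n = 6. Compared with control by one-tailed Williams' or Shirley-Williams' test, p ≤ 0.025.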

The nature of data set [12]: Half life in rat at 10 mg/kg, po. The format is ADME, organism-based. Also on record: dose 10 mg/kg, route oral. To be noted: in vivo. Summed up:
(§2)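 Rat PK study using the TFA salt. A single iv dose (1 mg/kg) and a separate oral dose (10 mg/kg) were given. Half-life was derived for each route, and CL and Vdss for the iv route. F (%) was calculated from the oral and iv exposure.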

The nature of data set [13]: Half life in rat at 1 mg/kg, iv. To be noted: in vivo. Format: ADME, organism-based. The arrangement: dose 1 mg/kg, route intravenous. A digest of the protocol:
as §2

Data set [14] is described as follows: Clearance in rat at 1 mg/kg, iv and 10 mg/kg, po. Format: ADME, organism-based. To be noted: in vivo. Summed up:
as §2

The nature of data set [15]: AUC in rat at 10 mg/kg, po. Conditions: plasma. The format is ADME, organism-based. Also on record: dose 10 mg/kg, route oral. Summed up:
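Rat pharmacokinetics with the test article given as the TFA salt: 1 mg/kg iv and 10 mg/kg oral. Oral AUC comes from plasma concentrations after oral dosing. Half-lives, clearance, Vdss and oral bioavailability are derived from the same iv/oral pair.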

Data set [16] in a line: Volume of distribution at steady state in rat at 1 mg/kg, iv and 10 mg/kg, po. Format: ADME, organism-based. Conditions: in vivo, read-out: Vdss. Summed up:
as §2

The nature of data set [17]: Bioavailability in monkey at 1.1 mg/kg, iv and 10 mg/kg, po. Conditions: rhesus monkey, in vivo. The format is ADME, organism-based, Macaca mulatta. Summed up:
(§3)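 Monkey PK study using the benzoate salt, dosed at 1.1 mg/kg iv or 10 mg/kg orally. Plasma drug concentrations and plasma DPP-4 inhibition were measured. Parameters derived were iv and oral half-lives, oral AUC, CL, Vdss and F (%).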

The nature of data set [18]: Volume of distribution at steady state in monkey at 1.1 mg/kg, iv and 10 mg/kg, po. The format is ADME, organism-based, Macaca mulatta. Conditions: rhesus monkey, in vivo, read-out: Vdss. Summed up:
as §3

A short description of data set [19]: Half life in monkey at 1.1 mg/kg, iv. The format is ADME, organism-based, Macaca mulatta. Also on record: dose 1.1 mg/kg, route intravenous. To be noted: rhesus monkey, in vivo. Summed up:
as §3

Data set [20] in a line: Half life in monkey at 10 mg/kg, po. Format: ADME, organism-based, Macaca mulatta. Also on record: dose 10 mg/kg, route oral. Conditions: rhesus monkey, in vivo. A digest of the protocol: as §3
The nature of data set [21]: AUC in monkey at 10 mg/kg, po. Format: ADME, organism-based, Macaca mulatta. Also on record: dose 10 mg/kg, route oral. To be noted: rhesus monkey, plasma. A digest of the protocol:
as §3

Data set [22] in a line: Clearance in monkey at 1.1 mg/kg, iv and 10 mg/kg, po. The format is ADME, organism-based, Macaca mulatta. To be noted: rhesus monkey, in vivo. A digest of the protocol: as §3

SMILES strings stand for the structures. Active and inactive are the calls of the source. No cut-off for these calls is given here.

In the case of `N#Cc1ccccc1Cn1c(N2CCC[C@@H](N)C2)nc2ccc(F)cc2c1=O` [listing 1 of 2 here], in data set [1], the outcome was Active.
On to `N#Cc1ccccc1Cn1c(N2CCC[C@@H](N)C2)nc2cccc(F)c2c1=O`, for which the half-life at 1 µM in [2] (microsomes) worked out at 2.08 h; in [3] (microsomes), 0.03 h.
Take `N#Cc1ccccc1Cn1c(N2CCC[C@@H](N)C2)nc2ccc(Br)cc2c1=O`: the half-life at 1 µM in [2] (liver microsomes) is 1.88 h; in [3] (liver microsomes) it was 0.567 h.
Taken in the same sequence, the figures for `N#Cc1ccccc1Cn1c(N2CCC[C@@H](N)C2)nc2ccc(F)cc2c1=O` [listing 2 of 2 here] were > 3.33 h and 0.517 h.
For `N#Cc1ccccc1Cn1c(N2CCCC(N)C2)nc2c(Cl)cccc2c1=O` (configuration not stated) the same measures were 1.33 h and 0.0617 h.
For the compound `Cl.Cn1c(=O)cc(N2CCC[C@@H](N)C2)n(Cc2ccccc2C#N)c1=O`, the half-life in data set [4] is 3.04 h; in data set [5], 2.93 h. For the same compound, the clearance in data set [6] stood at 23 mL/min/kg. In addition, in data set [7], the Vd stood at 3.51 L/kg. The same compound gave a bioavailability in data set [8] of 68%. The compound further gave an AUC in [9] of 1610 ng·h/mL.
As to `N#Cc1ccccc1Cn1c(N2CCC[C@@H](N)C2)nc2c(Cl)cc(Cl)cc2c1=O`, the half-life at 1 µM in data set [2] (microsomes) was 1.07 h; in data set [3] (microsomes) it was 0.283 h.
As to `COc1cc2c(=O)n(Cc3ccccc3C#N)c(N3CCC[C@@H](N)C3)nc2cc1F`, the half-life at 1 µM in data set [2] (liver microsomes) was determined as 2.27 h; in data set [3] (liver microsomes), 0.583 h.
As for `Cn1c(=O)cc(N2CCC[C@@H](N)C2)n(Cc2ccccc2C#N)c1=O`, the Activity result in data set [10] is “Dose-dependent effect”. Moreover, the result in data set [11] was Active.
On to `COc1cc2nc(N3CCC[C@@H](N)C3)n(Cc3ccccc3C#N)c(=O)c2cc1OC`, for which the half-life at 1 µM in data set [2] (liver microsomes) came out at 2.43 h; in data set [3] (liver microsomes) it was 1.78 h.
Take `N#Cc1ccccc1Cn1c(N2CCC[C@@H](N)C2)nc2ccc(Cl)cc2c1=O`: the half-life at 1 µM in [2] (liver microsomes) was > 3.33 h; in data set [3] (liver microsomes), 0.667 h.
`N#Cc1ccccc1Cn1c(N2CCC[C@@H](N)C2)nc2ccc(F)cc2c1=O.O=C(O)C(F)(F)F`: the half-life in data set [12] is 2.43 h; in [13], 2.6 h. The same compound returned a clearance in data set [14] of 20.6 mL/min/kg. Besides, in data set [15], the AUC came out at 7560 ng·h/mL. The Vd in data set [16] was 2.87 L/kg.
On to `N#Cc1ccccc1Cn1c(N2CCC[C@@H](N)C2)nc2cc(N3CCOCC3)c(F)cc2c1=O`, for which the half-life at 1 µM was 0.55 h in [2] (liver microsomes) and 0.102 h in data set [3] (liver microsomes).
Taken in the same sequence, the figures for `COc1ccc2nc(N3CCC[C@@H](N)C3)n(Cc3ccccc3C#N)c(=O)c2c1` were 1.37 h and 0.167 h.
Turning to `N#Cc1ccccc1Cn1c(N2CCC[C@@H](N)C2)nc2ccccc2c1=O`, the half-life at 1 µM in [2] (microsomes) was > 3.33 h; in [3] (microsomes) it was 0.0417 h.
For `Cn1c(=O)cc(N2CCC[C@@H](N)C2)n(Cc2ccccc2C#N)c1=O.O=C(O)c1ccccc1` [ALOGLIPTIN BENZOATE], in data set [17], the bioavailability is 87%. Further, the Vd in data set [18] was 2.6 L/kg. Further, the half-life in data set [19] is 5.74 h; in data set [20], 5.66 h. Further, in data set [21], the AUC turned out to be 16600 ng·h/mL. This compound also had a clearance in [22] of 8.81 mL/min/kg.
